# Source: PubChem BioAssay
# MrgX1 antagonist = antagonists of human MrgX1 receptor, primary screen, HEK293 cells, Fluo-4 calcium flux | Mas-related G-protein coupled receptor member X1 (Homo sapiens), Q96LB2 | BAM8-22 antagonism; hits give low values | B-score at 10 µM | 310,000 compounds, 1.3% hits;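 active means calcium-response B-score plate-corrected more than 3 library SD below zero, starting fluorescence within 5 deviations, no agonist response on first addition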;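 further: peak minus trough fluorescence over baseline after final BAM8-22 challenge near maximal dose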
# Target sequence (Q96LB2 whole entry, looked up): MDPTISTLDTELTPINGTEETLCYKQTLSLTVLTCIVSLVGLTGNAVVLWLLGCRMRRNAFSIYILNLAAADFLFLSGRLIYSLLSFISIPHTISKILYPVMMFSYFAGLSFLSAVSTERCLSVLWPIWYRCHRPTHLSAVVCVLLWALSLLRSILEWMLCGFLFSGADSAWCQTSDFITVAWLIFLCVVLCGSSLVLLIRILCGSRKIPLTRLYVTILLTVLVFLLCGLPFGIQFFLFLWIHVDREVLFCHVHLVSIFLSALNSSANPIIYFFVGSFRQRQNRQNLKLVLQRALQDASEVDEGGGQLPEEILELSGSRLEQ
# MrgX1 PAM = positive allosteric modulators of MrgX1, primary screen, HEK293 cells, Fluo-4 calcium flux. 310,000 compounds, 0.63% hits. Mas-related G-protein coupled receptor member X1 (Homo sapiens), Q96LB2. B-score at 10 µM. FDSS; hits give high values;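 active means plate-corrected calcium response at least 3 library SD above typical, normal starting fluorescence, not activating the receptor alone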;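 further: compound read alongside a low EC10 to EC30 dose of BAM8-22 agonist; peak minus trough fluorescence over baseline measured at the second addition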
# RGS4 inh = RGS4 inhibitors, primary screen, cell-based, HEK293 M3R inducible RGS4, calcium flux; Regulator of G-protein signaling 4 (Homo sapiens), P49798; Fluo-4 calcium flux; hits give high values; triggered by carbachol at its EC20; B-score at 10 µM; 310,000 compounds, 0.45% hits; AID 463165, 2010;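 active means B-score, a plate-corrected calcium signal, over three deviations above library mean, with baseline fluorescence within five deviations of library mean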;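 further: RGS4 expression induced by doxycycline in cells with stable M3 receptor; B-score is computed from the integrated fluorescence ratio over baseline after carbachol; higher B-score means a larger calcium signal and so more RGS4 inhibition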
# PHOSPHO1 block = PubChem AID 1565; Phosphoethanolamine/phosphocholine phosphatase (Homo sapiens), Q8TCT1; inhibition, % at 13.3 µM; 290,000 compounds, 1.1% hits; recombinant PHOSPHO1, absorbance phosphatase assay; in the data active means inhibition above about 60%
# RGS4 act = RGS4 potentiators or activators, primary screen, cell-based, HEK293 M3R inducible RGS4, calcium flux | AID 463111, 2010 | carbachol calcium flux Fluo4; hits give low values | 310,000 compounds, 0.92% hits | B-score at 10 µM;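 active means B-score of the integrated calcium signal more than 4 SD below the library mean, with starting fluorescence not abnormally high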;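 further: negative B-score means reduced calcium response which marks RGS4 activation or potentiation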
#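 System: HEK293 FlpIn-TREx cells, stable M3R, doxycycline-inducible RGS4. Timing: overnight RGS4 induction, 30 min dye load 37 °C, 20 min compound RT. Also added: carbachol, ECmax concentration. Measured by: Fluo4 fluorescence kinetic imaging of calcium. Evaluation: integrated calcium ratio converted to B score.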
# MrgX1 ag = agonists of human MrgX1 receptor, primary screen, HEK293 cells, Fluo-4 calcium flux | Mas-related G-protein coupled receptor member X1 (Homo sapiens), Q96LB2 | Fluo-4 calcium fluorescence, agonist mode; hits give high values | B-score at 10 µM | 310,000 compounds, 0.44% hits | AID 588627, 2011;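 active means calcium response B-score plate-corrected fluorescence ratio at least 3 library SD, with starting fluorescence B-score inside 5 SD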
#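 Test system: Stable human MrgX1 HEK293 cell line | Schedule: Overnight plating before 1 h dye loading | Read-out basis: Baseline-normalised fluorescence change ratio, B-scored | Detection: Kinetic calcium dye fluorescence, Fluo-4 NW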
# Active calls of the source: *; i = inactive; . = not tested or not shown; ! = not confirmed by another sample. Only some compounds are listed: those with a hit (about 4.5% of all), similar ones and a draw of the others.
SMILES,MrgX1 antagonist,MrgX1 PAM,RGS4 inh,PHOSPHO1 block,RGS4 act,MrgX1 ag
CN1C2CCC1CC(NC(=O)c1ccc(Cl)cc1)C2 (stereo not drawn),i,i,i,7,i,i
COc1ccc(OC)c(NC(=O)CSc2ncccn2)c1,i,i,i,76*,i,i
O=C(NC1CCCCC1)C(c1ccccn1)N(C(=O)Cc1cccs1)c1ccc(Cl)cc1 (stereo not drawn),i,i,i,32,i,37*
CN(C)S(=O)(=O)c1cccc(NC(=O)CSc2cccc3cccnc23)c1,i,i,i,12,-7.3*,i
CCCN1C(=O)c2cc(C(=O)Nc3ccccc3OC)ccc2C1Nc1ccccc1OC (stereo not drawn),i,i,i,3,-7.2*,i
CCNc1nc(NCC)nc(SCCOC(=O)Nc2ccc(Cl)cc2Cl)n1,i,i,i,10,i,i
Fc1cccc(F)c1-n1c(CN2CCCC2)csc1=S,-5.1*,i,i,20,i,i
CCOC(=O)c1cc2c(ccn2-c2ccc(F)cc2)n1CC(=O)NC(C)(C)C,i,i,i,26,i,i
Cc1cc(C)n2nc(C)c(-c3ccccc3)c2n1,i,i,i,.,i,i
Cc1c(CN(C)C(=O)/C=C/c2ccc([N+](=O)[O-])cc2)cnn1C,i,i,i,6,i,i
COc1ccc(-c2ccc(SCC(=O)NC3CCCCC3)nn2)cc1OC,i,i,i,23,i,i
CCCN1C(=O)C(NC(C)=O)c2ccccc21 (stereo not drawn),i,i,i,3,i,i
CCOC(=O)c1c(NC(=O)c2nn(CC)cc2Br)sc2c1CCCCC2,i,i,i,13,-7*,i
COc1ccc(N=c2oc3ccccc3cc2C(=O)Nc2ccccn2)cc1OC,i,i,i,1,i,i
CCn1cc(C(=O)NCCCN(CC(C)C)CC(C)C)c(=O)c2cc(S(=O)(=O)N3CCOCC3)ccc21,i,i,i,26,i,i
c1ccc(OCCCCN2CCCCC2)cc1,i,i,i,29,i,i
CCOC(=O)[C@@H]1[C@H]2COc3ccc(Br)cc3[C@@H]2N2C(=O)N(c3ccc(C)cc3)C(=O)[C@]12C,i,i,i,-19,i,i
O=C(CN(c1ccc(F)cc1)S(=O)(=O)c1ccccc1)NCCSC1CCCCC1,i,i,i,-9,i,i
COC(=O)c1ccccc1C(=O)N1CCC(CCC(=O)NC2CC2)CC1,i,i,i,28,i,i
CCOc1ccc(CCNC(=O)CS(=O)(=O)Cc2nc(-c3ccc(OC)cc3)oc2C)cc1,i,i,i,64*,i,i
Cc1cc(C)c[n+](-c2nc([O-])sc2C=O)c1,i,i,i,96*,i,i
Cc1ccccc1OCC(=O)N1CCc2ccccc2C1,i,i,i,44,i,i
COC(=O)C/C=C/[C@@H](C)[C@@H](/C=N/O[C@@H](C)c1cn([C@H](CO)Cc2ccccc2)nn1)NS(=O)(=O)c1ccc(C)cc1,i,i,i,8,i,i
CCCCCCCCCCCCCCCCn1cc[n+](C)c1,-7.3*!,i,i,16,-9.5*!,i
Cc1ccc(S(=O)(=O)N[C@H](C(=O)Oc2ccc3c(C(F)(F)F)cc(=O)oc3c2)c2ccccc2)cc1,i,i,i,24,i,29*
